pEC50, pKd: −log10 of the molar value. Bounds are passed on as bounds.

A short description of data set [1]: Binding affinity to HIV1 gp41-GCN4-pIQI fusion protein IQN17. On the set-up: species or system Human immunodeficiency virus 1. The gist of the method:
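β-peptides labeled at the N-terminus with fluorescein-hexanoic acid NHS ester and tested in a direct fluorescence polarization assay against IQN17. IQN17 is a trimeric fusion of 17 gp41 N-terminal residues with a 29-residue isoleucine zipper. KD is taken at 50% binding of IQN17. Binding curves run in triplicate.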

For data set [2], the system named is Human immunodeficiency virus 1. Description: Antiviral activity against HIV1 3B infected human MT2 cells assessed as cytoprotection after 5 days by MTT colorimetric method. The format is functional, organism-based. To be noted: Human immunodeficiency virus 1, 3B, MT2, 120 h. An outline of the steps:
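MT-2 human T-cells plated with a range of β-peptide concentrations and cultured with wild-type HIV-1 IIIB for 5 days. Live cells measured by MTT reduction to formazan, read at 595 nm. EC50 is the peptide concentration giving 50% survival of infected cells. Triplicate samples at each concentration.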

Data set [3] in a line: Cytotoxicity against human MT2 cells by MTT colorimetric method. The format is cell-based. An outline of the steps:
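Uninfected MT-2 cells cultured with a range of β-peptide concentrations, without virus. Viability read by MTT colorimetric assay. CC50 is the concentration giving 50% inhibition of MT-2 cell growth. Triplicate samples at each concentration.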
(In general: Tetrazolium assays rely on reduction of a dye to a coloured formazan, in cell work by metabolically active cells.)

Data set [4] is described as follows: Selectivity ratio of CC50 for human MT2 cells to EC50 for HIV1 3B infected human MT2 cells. The format is ADME, cell-based. To be noted: for selectivity ratio: MT2 cells and HIV1 3B infected MT2 cells, read-out: Ratio CC50/EC50. The gist of the method:
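Ratio of CC50 to EC50. CC50 comes from MTT viability of uninfected MT-2 cells given peptide alone. EC50 comes from MTT survival of MT-2 cells infected with HIV-1 IIIB after 5 days. Both curves used triplicate samples.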

As a reminder, the pKd is the negative decadic logarithm of the Kd, by convention in mol/L. A lower pKd goes with a large Kd. In general, pEC50 refers to the EC50 on a negative log10 scale, so that one unit is a factor of ten. In general, CC50 refers to the concentration giving 50% cytotoxicity. Read a low CC50 as greater toxicity to the cells. On to `CC[C@@](C)(CC(=O)N[C@H](CC(=O)O)CC(=O)NC(C)(C)CC(=O)NC(CC(=O)N[C@@H](CCN)CC(=O)NC(C)(C)CC(=O)N[C@H](CC(=O)NC(CC(=O)O)CC(=O)O)Cc1c[nH]c2ccccc12)Cc1ccc(I)cc1)NC(=O)CC(C)(C)NC(=O)C[C@@H](N)CCN` (stereo partly specified), for which, in data set [1], the pKd is 4.85. Further, in data set [2], the pEC50 is 5.05. In data set [3], the 50% cytotoxic concentration (CC50) was determined as 23 µM.
Turning to `CC[C@@](C)(CC(=O)N[C@H](CC(=O)O)CC(=O)NC(C)(C)CC(=O)NC(CC(=O)N[C@@H](CCN)CC(=O)NC(C)(C)CC(=O)N[C@H](CC(=O)NC(CC(=O)O)CC(=O)O)Cc1c[nH]c2ccccc12)Cc1cccnc1)NC(=O)CC(C)(C)NC(=O)C[C@@H](N)CCN` (stereo partly specified), the pKd in data set [1] is 3.98. Further, the pEC50 in data set [2] was less than 3.60. In data set [3], this compound showed a CC50 greater than 250 µM. For the same compound, the “Ratio CC50/EC50” value in data set [4] (mt2) is on record as “Not Active”.
In turn, `CC[C@@](C)(CC(=O)N[C@H](CC(=O)O)CC(=O)NC(C)(C)CC(=O)NC(CC(=O)N[C@@H](CCN)CC(=O)NC(C)(C)CC(=O)N[C@H](CC(=O)NC(CC(=O)O)CC(=O)O)Cc1c[nH]c2ccccc12)Cc1ccc2ccccc2c1)NC(=O)CC(C)(C)NC(=O)C[C@@H](N)CCN` (stereo partly specified) had a negative-log Kd (pKd) in data set [1] of 4.91. In addition, the pEC50 in data set [2] is 5.09. The half-maximal cytotoxic concentration (CC50) in data set [3] was 23 µM.
The compound `CC[C@@](C)(CC(=O)N[C@H](CC(=O)O)CC(=O)NC(C)(C)CC(=O)N[C@@H](CC(=O)N[C@@H](CCN)CC(=O)NC(C)(C)CC(=O)N[C@H](CC(=O)NC(CC(=O)O)CC(=O)O)Cc1c[nH]c2ccccc12)Cc1c[nH]c2ccccc12)NC(=O)CC(C)(C)NC(=O)C[C@@H](N)CCN` had a pKd in data set [1] of 4.78. Moreover, the negative logarithm of the EC50 (pEC50) in data set [2] was 4.25. Besides, it took 100 µM to reach half-maximal cytotoxicity in data set [3] (CC50). For the same compound, the selectivity ratio in data set [4] came out at 1.8.
The like results for `CC[C@@](C)(CC(=O)N[C@H](CC(=O)O)CC(=O)NC(C)(C)CC(=O)NC(CC(=O)N[C@@H](CCN)CC(=O)NC(C)(C)CC(=O)N[C@H](CC(=O)NC(CC(=O)O)CC(=O)O)Cc1c[nH]c2ccccc12)Cc1ccccc1Cl)NC(=O)CC(C)(C)NC(=O)C[C@@H](N)CCN` (stereo partly specified) were, in that order, 4.88, 5.06, 31 µM and 3.5.
As for `CC[C@@](C)(CC(=O)N[C@H](CC(=O)O)CC(=O)NC(C)(C)CC(=O)NC(CC(=O)N[C@@H](CCN)CC(=O)NC(C)(C)CC(=O)N[C@H](CC(=O)NC(CC(=O)O)CC(=O)O)Cc1c[nH]c2ccccc12)Cc1cccc(F)c1)NC(=O)CC(C)(C)NC(=O)C[C@@H](N)CCN` (stereo partly specified), in data set [1], the pKd is 4.80. Also, in data set [2], the pEC50 is 4.74. In data set [3], it took 50 µM to reach half-maximal cytotoxicity (CC50).
Regarding `CC[C@@](C)(CC(=O)N[C@H](CC(=O)O)CC(=O)NC(C)(C)CC(=O)NC(CC(=O)N[C@@H](CCN)CC(=O)NC(C)(C)CC(=O)N[C@H](CC(=O)NC(CC(=O)O)CC(=O)O)Cc1c[nH]c2ccccc12)Cc1cccc(C(F)(F)F)c1)NC(=O)CC(C)(C)NC(=O)C[C@@H](N)CCN` (stereo partly specified), the pKd in data set [1] is 4.99. Also, the negative-log EC50 (pEC50) in data set [2] is 4.72. Further, it took 150 µM to reach half-maximal cytotoxicity in data set [3] (CC50). In data set [4], the selectivity ratio was 7.9.
Take enfuvirtide: the pEC50 in data set [2] is 7.43.
